Shown are actives, neighbours in structure and some others; about 1.9% of the full set was active somewhere.
M5 ag: CHRM5 agonism in calcium assay; P08912; CHO-K1 hM5 cells, Fluo-8 calcium fluorescence; 0% DMSO wells, 100% maximal acetylcholine response; activation, % at 3 µM; actives 0.19% (n = 360,000);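 active = activation above the run's mean over test compounds plus 3 SD, cut at about 23% in these data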;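 also: signal is peak over basal fluorescence ratio across the kinetic read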
Target sequence (P08912 whole entry, looked up): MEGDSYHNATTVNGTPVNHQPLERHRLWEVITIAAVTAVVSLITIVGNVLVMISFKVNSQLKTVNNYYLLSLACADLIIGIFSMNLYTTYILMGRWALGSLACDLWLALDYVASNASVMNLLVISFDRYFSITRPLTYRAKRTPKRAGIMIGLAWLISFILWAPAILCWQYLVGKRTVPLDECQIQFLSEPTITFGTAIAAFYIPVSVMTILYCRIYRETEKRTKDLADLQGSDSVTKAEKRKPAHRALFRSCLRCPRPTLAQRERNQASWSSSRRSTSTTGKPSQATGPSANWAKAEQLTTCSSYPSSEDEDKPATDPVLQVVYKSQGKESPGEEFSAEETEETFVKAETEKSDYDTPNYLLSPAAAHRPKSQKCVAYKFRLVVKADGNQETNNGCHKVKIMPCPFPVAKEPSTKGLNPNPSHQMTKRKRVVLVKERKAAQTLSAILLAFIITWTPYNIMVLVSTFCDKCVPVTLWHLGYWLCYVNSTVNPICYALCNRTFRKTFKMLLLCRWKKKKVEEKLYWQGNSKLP
CHRM5 antagonist: antagonists of human muscarinic M5 receptor (CHRM5); CHO-hM5 cells, Fluo-8 calcium fluorescence, ACh EC80; inhibition, % at 3 µM; AID 624040; actives 0.59% (n = 360,000); P08912;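 active = inhibition above a per-plate cutoff, the mean of that plate's test compounds plus 3 SD, cut at about 27% in these data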;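 also: 0% = acetylcholine EC80 with DMSO and 100% = DMSO without agonist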
M4 ag: agonists of human muscarinic M4 receptor (CHRM4); actives 0.14% (n = 360,000); activation, % at 3 µM; P08173; AID 624127; CHO-K1 hM4/Gqi5, Fluo-8 calcium fluorescence; vehicle 0%, full acetylcholine response 100%;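 active = activation above the run mean over all test wells plus 3 SD, cut at about 32% in these data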;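 also: peak over basal fluorescence ratio per well then scaled between controls; 0% = DMSO wells and 100% = acetylcholine at EC100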
M4 PAM: potentiates acetylcholine response at human M4 receptor. actives 0.4% (n = 360,000). AID 624126. P08173. CHO-K1 hM4/Gqi5, Fluo-8 calcium fluorescence, ACh EC20; 0% = ACh EC20, 100% = maximal ACh. activation, % at 3 µM;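 active = activation above its plate's cutoff, the mean activation of sample wells plus 3 SD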
M5 PAM: potentiates acetylcholine response at human M5 receptor; CHO-K1 hM5, Fluo-8 calcium, ACh EC20 PAM; 0% = ACh EC20, 100% = ACh EC100; activation, % at 3 µM; actives 0.3% (n = 360,000); AID 624038;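 active = activation above the run cutoff, the mean activation of all test compounds plus 3 SD, cut at about 18% in these data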
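System: CHO-K1 hM5 cells. Reagent: acetylcholine, EC20 level. Compound dosing: single dose, 3 µM nominal final test concentration. Timing: Post-acetylcholine fluorescence recording 140 s. Detection: Fluo-8 calcium fluorescence. Read-out: % activation, ACh-normalized. Benchmarks: ACh EC20 and EC100 wells. Repeats: singlicate, one well per test compound.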
CHRM4 antagonist: blocks acetylcholine activation of human M4 receptor | P08173 | actives 0.73% (n = 360,000) | CHO-hM4 cells, ACh EC80, Fluo-8 calcium fluorescence | AID 624125 | inhibition, % at 3 µM;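 active = inhibition above its plate's cutoff, the mean inhibition of sample wells plus 3 SD, cut at about 27% in these data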;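 also: 0% = acetylcholine EC80 with DMSO and 100% = DMSO without agonist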
* hit, by the source's call.

Screening O=c1c2ccccc2n2c(-c3cccc(F)c3)nnc2n1Cc1ccccc1 returned M5 ag -1, CHRM5 antagonist 9, M4 ag 1, M4 PAM 21*, M5 PAM -3 and CHRM4 antagonist 1.
For CCOC(=O)c1cn(CC#N)c2cc(F)c(F)cc2c1=O the results were M5 ag -3, CHRM5 antagonist -4, M4 ag 2, M4 PAM 24*, M5 PAM 8 and CHRM4 antagonist -9.
Screening COc1ccc(-n2c(/C=C(\C)O)nc(=O)c3c(C)cc(C)nc32)cc1 returned M5 ag 2, CHRM5 antagonist 3, M4 ag 8, M4 PAM 34*, M5 PAM 0 and CHRM4 antagonist 17.
`CC(=O)N/C(=N\c1nc(C)cc(C)n1)Nc1ccc(Cl)cc1Cl` gave M5 ag -4, CHRM5 antagonist 4, M4 ag 2, M4 PAM 12, M5 PAM -4 and CHRM4 antagonist -27.
Screening Cc1cc(C)nc(NS(=O)(=O)c2ccc(NC(=O)C(C)C)cc2)n1 returned M5 ag 3, CHRM5 antagonist 6, M4 ag -3, M4 PAM -12, M5 PAM 4 and CHRM4 antagonist 62*.
For COc1ccc(Cl)cc1NC(=O)CSc1sc2c(O)cc(=O)[nH]c2c1C#N the results were M5 ag -1, CHRM5 antagonist 19, M4 ag 7, M4 PAM 23*, M5 PAM 15 and CHRM4 antagonist 4.
Screening Cc1cccc(CN2CCN(C3CN(Cc4cn(Cc5ccccc5)nn4)S(=O)(=O)C3)CC2)c1 (stereo not drawn) returned M5 ag -3, CHRM5 antagonist 2, M4 ag 2, M4 PAM 0, M5 PAM -4 and CHRM4 antagonist -6.
COc1ccc(NCc2nnc(SCC(=O)c3ccc(OC)cc3)n2C)cc1 was read as M5 ag -2, CHRM5 antagonist 33*, M4 ag 4, M4 PAM 1, M5 PAM 36* and CHRM4 antagonist -14.
For COc1cccc(-n2c(SCC(=O)NCc3ccco3)nnc2-c2c[nH]c3ccccc23)c1 the results were M5 ag 0, CHRM5 antagonist 3, M4 ag 0, M4 PAM 9, M5 PAM -3 and CHRM4 antagonist -16.
`CCN(CC)c1ccc(C=C2C(=O)OC3(CCCCC3)OC2=O)cc1` gave M5 ag -3, CHRM5 antagonist 10, M4 ag 0, M4 PAM 9, M5 PAM -2 and CHRM4 antagonist -3.
For Cc1ccc2c(c1)NC(=O)C(CC(=O)Nc1ccc(CN3CCC(C)CC3)cc1)O2 (stereo not drawn) the results were M5 ag -5, CHRM5 antagonist 71*, M4 ag 1, M4 PAM -17, M5 PAM -24 and CHRM4 antagonist 99*.
Screening COc1ccc(CNC(=O)c2cccc3c(-c4cccnc4)coc23)cc1OC returned M5 ag 9, CHRM5 antagonist 35*, M4 ag 21, M4 PAM -8, M5 PAM -18 and CHRM4 antagonist 14.
Screening COc1cccc(NC(=O)c2ccc(N3C(=O)C4CCC(C)CC4C3=O)cc2)c1 (stereo not drawn) returned M5 ag -1, CHRM5 antagonist 29*, M4 ag 19, M4 PAM -4, M5 PAM -13 and CHRM4 antagonist -20.
Screening COc1cccc(C2=NOC(C(=O)N3CCOCC3)C2)c1 (stereo not drawn) returned M5 ag 0, CHRM5 antagonist 10, M4 ag 1, M4 PAM 29*, M5 PAM -3 and CHRM4 antagonist 9.
Screening COc1ccc([N+](=O)[O-])cc1NC1CCN(C(=O)c2cccs2)CC1 returned M5 ag 0, CHRM5 antagonist 3, M4 ag 3, M4 PAM 18*, M5 PAM 5 and CHRM4 antagonist -3.
O=C(/C=C/c1ccccc1)NC(NC(=S)Nc1ccc(Cl)cc1)C(Cl)(Cl)Cl (stereo not drawn) was read as M5 ag -3, CHRM5 antagonist 15, M4 ag 8, M4 PAM -6, M5 PAM -31 and CHRM4 antagonist 10.
C/C(=N\NC(=O)Nc1ccccc1)c1ccc2ccccc2c1 was read as M5 ag -4, CHRM5 antagonist 34*, M4 ag 1, M4 PAM 8, M5 PAM -7 and CHRM4 antagonist -10.
COc1ccc(C)cc1NC(=O)CCNS(=O)(=O)c1ccc2c(c1)CC(C)N2C(C)=O (stereo not drawn) was read as M5 ag -1, CHRM5 antagonist -1, M4 ag 2, M4 PAM -2, M5 PAM 0 and CHRM4 antagonist -3.
CNC(C)C(=O)NC(C(=O)N1CCCC1C(=O)Nc1ccc2ncccc2c1)C(C)C (stereo not drawn) was read as M5 ag 2, CHRM5 antagonist -5, M4 ag 0, M4 PAM 29*, M5 PAM 14 and CHRM4 antagonist -14.
Screening Cc1ccc(NC(=O)C2=C(c3ccccc3)S(=O)(=O)CCS2(=O)=O)cc1 returned M5 ag -5, CHRM5 antagonist 10, M4 ag 5, M4 PAM 2, M5 PAM -2 and CHRM4 antagonist 39*.
For Cc1ccc(N2C(=O)C3ON(c4ccccc4)C(CC(C)C)C3C2=O)cc1 (stereo not drawn) the results were M5 ag -1, CHRM5 antagonist -7, M4 ag 0, M4 PAM 4, M5 PAM 3 and CHRM4 antagonist -16.
Screening O=C(NC1CCCCC1)C1c2ccccc2OCC(=O)N1CC(F)(F)F (stereo not drawn) returned M5 ag -7, CHRM5 antagonist 8, M4 ag 1, M4 PAM 1, M5 PAM -2 and CHRM4 antagonist 0.
`O=C(COc1cccc(C(F)(F)F)c1)NNC(=O)c1ccc(=O)[nH]c1` gave M5 ag -1, CHRM5 antagonist 10, M4 ag 1, M4 PAM 1, M5 PAM 2 and CHRM4 antagonist 8.
Screening O=C(NCCCCc1ccccc1)c1ccc(Br)o1 returned M5 ag 0, CHRM5 antagonist 10, M4 ag 1, M4 PAM 9, M5 PAM -4 and CHRM4 antagonist -9.
Screening CCOC(=O)c1c(C)[nH]c(C)c1C(=O)CSc1ncccn1 returned M5 ag 0, CHRM5 antagonist -1, M4 ag 1, M4 PAM 6, M5 PAM 25* and CHRM4 antagonist -13.
`CC(=O)NC(c1ccccc1)c1nc(-c2ccc(C)c(C)c2)cs1` (stereo not drawn) gave M5 ag 0, CHRM5 antagonist 10, M4 ag 1, M4 PAM 1, M5 PAM -8 and CHRM4 antagonist -3.
